In ChEMBL document CHEMBL3813598, “Development of hydroxy-based sphingosine kinase inhibitors and anti-inflammation in dextran sodium sulfate induced colitis in mice” (Bioorg Med Chem, 2016):
Activity calls are given as the source filed them. The rule behind the calls is not given here.

Experiments:
Sphingosine kinase 1 [1] = biological target: T1, Sphingosine kinase 1 (Homo sapiens, UniProt Q9NYA1); experiment: Inhibition of GST-tagged full length human recombinant SPHK1 expressed in baculovirus using sphingosine as substrate preincubated for 10 mins measured after 1 hr by ADP-quest assay
Sphingosine kinase 2 [2] = biological target: T2, Sphingosine kinase 2 (Homo sapiens, UniProt Q9NRA0); experiment: Inhibition of GST-tagged full length human recombinant SPHK2 expressed in baculovirus using sphingosine as substrate preincubated for 10 mins measured after 1 hr by ADP-quest assay
T2 sequence (Q9NRA0 whole entry): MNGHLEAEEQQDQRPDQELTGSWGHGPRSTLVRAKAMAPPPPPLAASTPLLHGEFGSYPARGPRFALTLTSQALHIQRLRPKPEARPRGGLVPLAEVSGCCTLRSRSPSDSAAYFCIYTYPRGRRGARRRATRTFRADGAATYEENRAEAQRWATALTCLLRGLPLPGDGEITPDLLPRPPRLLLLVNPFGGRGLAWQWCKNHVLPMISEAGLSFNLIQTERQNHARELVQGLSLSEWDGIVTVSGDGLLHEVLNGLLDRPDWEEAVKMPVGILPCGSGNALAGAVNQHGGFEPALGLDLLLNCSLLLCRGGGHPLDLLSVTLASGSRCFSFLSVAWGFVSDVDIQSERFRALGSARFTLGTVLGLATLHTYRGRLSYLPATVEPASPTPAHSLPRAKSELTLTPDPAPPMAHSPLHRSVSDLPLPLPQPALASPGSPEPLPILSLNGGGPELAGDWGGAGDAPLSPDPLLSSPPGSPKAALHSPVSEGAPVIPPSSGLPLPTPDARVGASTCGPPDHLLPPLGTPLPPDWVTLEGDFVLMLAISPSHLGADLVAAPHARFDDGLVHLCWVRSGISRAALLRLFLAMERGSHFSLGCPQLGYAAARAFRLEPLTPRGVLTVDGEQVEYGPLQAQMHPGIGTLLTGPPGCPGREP
Method in brief: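 Human recombinant SphK1 or SphK2 with sphingosine substrate and ATP, tested in 384-well format. Enzyme was preincubated with compound for 10 min, then the reaction ran at 28 °C for 1 h. ADP Quest reagents A and B were added for 30 min at room temperature. Fluorescence was read at Ex 530/Em 590 nm. Values are mean of n = 3 in triplicate.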

Sphingosine kinase 1 [3] = biological target: T1, Sphingosine kinase 1; experiment: Inhibition of His-tagged full length human recombinant SPHK1 expressed in baculovirus infected fall armyworm Sf9 cell expression system using sphingosine as substrate by ADP-quest assay
Sphingosine kinase 2 [4] = biological target: T2, Sphingosine kinase 2; experiment: Inhibition of His-tagged full length human recombinant SPHK2 expressed in baculovirus infected fall armyworm Sf9 cell expression system using sphingosine as substrate by ADP-quest assay
Mus musculus [5] = experiment: Antiinflammatory activity in DSS- induced C57BL/6 mouse colon colitis model assessed as inhibition of IL6 expression at 5 to 10 mg/kg, ip after 24 hrs by hematoxylin staining based assay; type: functional, organism-based
Method in brief: (§1)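 Colons come from the same DSS model, fixed in 10% buffered formalin for at least 24 h. Paraffin sections were deparaffinized. Antigen was retrieved in 10 mM sodium citrate with 0.1% Tween 20 at 100 °C for 20 min. Primary antibody was applied in PBS with 5% BSA and 10% goat serum, then HRP polymer at room temperature for 30 min. Detection was DAB with hematoxylin counterstain. IL-6 and COX-2 positive labeling was counted automatically. Mean ± SD.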

Mus musculus [6] = experiment: Antiinflammatory activity in DSS- induced C57BL/6 mouse colitis model assessed as colon length at 10 mg/kg, ip after 10 days (reference value: 45.68 +/- 1.34 mm); type: functional
Method in brief: (§2)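 Female C57BL/6 mice, 6–8 weeks, randomized into five groups. Colitis induced by 2.5% w/v DSS in drinking water for 5 days, then 5 days of normal water. Test agent given ip at 5 or 10 mg/kg, or 5-ASA ig at 50 mg/kg, until study end. Controls were water plus vehicle and DSS plus vehicle. Body weight recorded daily; colon length taken at sacrifice on day 10. Mean ± SD, n = 10.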

Mus musculus [7] = experiment: Antiinflammatory activity in DSS- induced C57BL/6 mouse colon colitis model assessed as degeneration/necrosis of crypt cells at 10 mg/kg, ip after 24 hrs by hematoxylin/eosin staining based assay; type: functional, organism-based
Method in brief: (§3)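 Colitis induced in female C57BL/6 mice as 2.5% DSS in drinking water for 5 days, then 5 days of water. Dosing ip or 5-ASA ig until sacrifice at day 10. Colons fixed in 10% buffered formalin (pH 7.4) for at least 24 h. Sections scored for cellular infiltration, mucosal lesion and crypt damage to give a histologic score.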

Mus musculus [8] = experiment: Antiinflammatory activity in DSS- induced C57BL/6 mouse colon colitis model assessed as mucosal/submucosal lesion at 10 mg/kg, ip after 24 hrs by hematoxylin/eosin staining based assay; type: functional, organism-based; method in brief: as §3
Mus musculus [9] = experiment: Antiinflammatory activity in DSS- induced C57BL/6 mouse colon colitis model assessed as inhibition of COX2 expression at 5 to 10 mg/kg, ip after 24 hrs by hematoxylin staining based assay; type: functional, organism-based; method in brief: as §1
Mus musculus [10] = experiment: Antiinflammatory activity in DSS- induced C57BL/6 mouse colitis model assessed as body weight at 10 mg/kg, ip after 10 days (reference value: 15.69 +/- 0.65 g); type: functional; method in brief: as §2
Mus musculus [11] = experiment: Antiinflammatory activity in DSS- induced C57BL/6 mouse colitis model assessed as colon length at 5 mg/kg, ip after 10 days (reference value: 45.68 +/- 1.34 mm); type: functional; method in brief: as §2
Mus musculus [12] = experiment: Antiinflammatory activity in DSS- induced C57BL/6 mouse colitis model assessed as body weight at 5 mg/kg, ip after 10 days (reference value: 15.69 +/- 0.65 g); type: functional; method in brief: as §2
Mus musculus [13] = experiment: Antiinflammatory activity in DSS- induced C57BL/6 mouse colitis model assessed as change in body weight at 5 to 10 mg/kg, ip after 7 days; type: functional, organism-based; method in brief: as §2
Mus musculus [14] = experiment: Antiinflammatory activity in DSS- induced C57BL/6 mouse colon colitis model assessed as cellular infiltration of mononuclear macrophages/neutrophils at 10 mg/kg, ip after 24 hrs by hematoxylin/eosin staining based assay; type: functional, organism-based; method in brief: as §3
Mus musculus [15] = experiment: Antiinflammatory activity in DSS- induced C57BL/6 mouse colitis model assessed as body weight at 50 mg/kg, ig after 10 days (reference value: 15.69 +/- 0.65 g); type: functional; method in brief: as §2
Mus musculus [16] = experiment: Antiinflammatory activity in DSS- induced C57BL/6 mouse colon colitis model assessed as cellular infiltration of mononuclear macrophages/neutrophils at 50 mg/kg, ig after 24 hrs by hematoxylin/eosin staining based assay; type: functional, organism-based; method in brief: as §3
Mus musculus [17] = experiment: Antiinflammatory activity in DSS- induced C57BL/6 mouse colon colitis model assessed as mucosal/submucosal lesion at 50 mg/kg, ig after 24 hrs by hematoxylin/eosin staining based assay; type: functional, organism-based; method in brief: as §3
Mus musculus [18] = experiment: Antiinflammatory activity in DSS- induced C57BL/6 mouse colon colitis model assessed as inhibition of IL6 expression at 50 mg/kg, ig after 24 hrs by hematoxylin staining based assay; type: functional, organism-based; method in brief: as §1
Mus musculus [19] = experiment: Antiinflammatory activity in DSS- induced C57BL/6 mouse colon colitis model assessed as inhibition of COX2 expression at 50 mg/kg, ig after 24 hrs by hematoxylin staining based assay; type: functional, organism-based; method in brief: as §1
Mus musculus [20] = experiment: Antiinflammatory activity in DSS- induced C57BL/6 mouse colon colitis model assessed as degeneration/necrosis of crypt cells at 50 mg/kg, ig after 24 hrs by hematoxylin/eosin staining based assay; type: functional, organism-based; method in brief: as §3
Mus musculus [21] = experiment: Antiinflammatory activity in DSS- induced C57BL/6 mouse colitis model assessed as change in body weight at 50 mg/kg, ig after 7 days; type: functional, organism-based; method in brief: as §2
Mus musculus [22] = experiment: Antiinflammatory activity in DSS- induced C57BL/6 mouse colitis model assessed as colon length at 50 mg/kg, ig after 10 days (reference value: 45.68 +/- 1.34 mm); type: functional; method in brief: as §2

T1 sequence (Q9NYA1 whole entry): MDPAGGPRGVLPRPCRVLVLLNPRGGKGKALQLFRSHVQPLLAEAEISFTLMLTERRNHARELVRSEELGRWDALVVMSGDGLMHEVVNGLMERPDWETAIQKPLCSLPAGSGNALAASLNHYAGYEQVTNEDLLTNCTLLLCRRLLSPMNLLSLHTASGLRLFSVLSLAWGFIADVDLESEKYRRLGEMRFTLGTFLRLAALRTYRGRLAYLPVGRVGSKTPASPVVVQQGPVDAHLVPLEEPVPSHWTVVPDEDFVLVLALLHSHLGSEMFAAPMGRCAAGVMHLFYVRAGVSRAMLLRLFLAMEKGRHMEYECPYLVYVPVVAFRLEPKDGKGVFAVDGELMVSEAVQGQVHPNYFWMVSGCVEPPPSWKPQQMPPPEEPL

Row | Compound | IC50 (Sphingosine kinase 1 [1]) [µM] | IC50 (Sphingosine kinase 2 [2]) [µM] | other results
1 | COc1cccc(COc2cccc(/C=N/NC(=O)c3cc(O)cc(O)c3)c2)c1 | > 100 | > 100 | 
2 | O=C(NCc1ccc(O)c(O)c1)C12CC3CC(C1)CC(c1ccc(Cl)cc1)(C3)C2 |  |  | Ki (Sphingosine kinase 1 [3]): 3.2 µM; Ki (Sphingosine kinase 2 [4]): 4.2 µM
3 | O=C(N/N=C/c1ccc(OCc2ccccc2C(F)(F)F)cc1)c1ccc(O)cc1 | > 100 | > 100 | 
4 | COc1cccc(COc2ccc(/C=N/NC(=O)c3ccc(O)cc3)cc2)c1 | > 100 | > 100 | 
5 | Cc1ccccc1COc1cccc(/C=N/NC(=O)c2cc(O)c(O)c(O)c2)c1 | 63.2 | 81.2 | 
6 | Nc1ccc(O)c(C(=O)O)c1 [MESALAMINE] |  |  | Activity (Mus musculus [15]): 18.32 g; Activity (Mus musculus [16]): Active; Activity (Mus musculus [17]): Active; inhibition (Mus musculus [18]): Active; inhibition (Mus musculus [19]): Active; Activity (Mus musculus [20]): Active; Activity (Mus musculus [21]): inactive; Activity (Mus musculus [22]): 53.4 mm
7 | COc1cccc(COc2ccc(/C=N/NC(=O)c3cc(O)cc(O)c3)cc2)c1 | > 100 | > 100 | 
8 | O=C(N/N=C/c1cccc(OCc2cccc(C(F)(F)F)c2)c1)c1cc(O)c(O)c(O)c1 | > 100 | > 100 | 
9 | O=C(N/N=C/c1cccc(OCc2ccc(Cl)cc2)c1)c1cc(O)c(O)c(O)c1 | > 100 | 61.2 | 

More lines, in order of falling IC50 (Sphingosine kinase 1 [1]), values ahead:

Row | IC50 (Sphingosine kinase 1 [1]) [µM] | IC50 (Sphingosine kinase 2 [2]) [µM] | Compound | other results
10 | 54.7 | 23.8 | O=C(N/N=C/c1ccc(OCc2cccc(C(F)(F)F)c2)cc1)c1cc(O)c(O)c(O)c1 | 
11 | 45.4 | 68.6 | N#Cc1ccccc1COc1cccc(/C=N/NC(=O)c2cc(O)c(O)c(O)c2)c1 | 
12 | 40.5 | 43.3 | CC(C)(C)c1ccc(COc2ccc(/C=N/NC(=O)c3cc(O)c(O)c(O)c3)cc2)cc1 | 
13 | 40.2 | 26.3 | O=C(N/N=C/c1cccc(OCc2ccccc2)c1)c1cc(O)c(O)c(O)c1 | 
14 | 37.4 | 15.6 | O=C(N/N=C/c1ccc(OCc2ccc(C(F)(F)F)cc2)cc1)c1cc(O)c(O)c(O)c1 | 
15 | 31.3 | 40.6 | O=C(N/N=C/c1cccc(OCc2cccc3ccccc23)c1)c1cc(O)c(O)c(O)c1 | 
16 | 25.3 | 10.1 | COc1cccc(COc2ccc(/C=N/NC(=O)c3ccc(O)c(O)c3)cc2)c1 | 
17 | 20.6 | 30.2 | O=C(N/N=C/c1ccc(OCc2ccc3ccccc3c2)cc1)c1cc(O)c(O)c(O)c1 | 
18 | 20.5 | 19.5 | COc1ccccc1COc1cccc(/C=N/NC(=O)c2cc(O)c(O)c(O)c2)c1 | 
19 | 19.6 | 16.3 | O=C(N/N=C/c1cccc(OCc2ccccc2C(F)(F)F)c1)c1cc(O)c(O)c(O)c1 | 
20 | 18.4 | 26.6 | COc1ccccc1COc1ccc(/C=N/NC(=O)c2cc(O)c(O)c(O)c2)cc1 | 
21 | 15.5 | 13.8 | O=C(N/N=C/c1cccc(OCc2ccccc2C(F)(F)F)c1)c1ccc(O)c(O)c1 | 
22 | 4.36 | 2.17 | COc1cccc(COc2ccc(/C=N/NC(=O)c3cc(O)c(O)c(O)c3)cc2)c1 | inhibition (Mus musculus [5]): Active; Activity (Mus musculus [6]): 51.41 mm; Activity (Mus musculus [7]): Active; Activity (Mus musculus [8]): Active; inhibition (Mus musculus [9]): Active; Activity (Mus musculus [10]): 17.5 g; Activity (Mus musculus [11]): 53.04 mm; Activity (Mus musculus [12]): 17.1 g; Activity (Mus musculus [13]): inactive; Activity (Mus musculus [14]): Active
